Results on 27 molecules are retold here after ChEMBL document CHEMBL4196055, “Synthesis and biological evaluation of α-santonin derivatives as anti-hepatoma agents” (Eur J Med Chem, 2018).

The test system of assay [1] is HepG2. In words: Antiproliferative activity against human HepG2 cells at 10 uM after 24 hrs by CCK-8 assay relative to control. The format is functional. The method in brief: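 HepG-2 grown in DMEM with 10% FBS and penicillin/streptomycin (37 °C, 5% CO2). Seeded 2 × 10^5 cells/well for 24 h, then given a single 10 μM dose or 1% DMSO vehicle for 24 h. CCK-8 reagent for 1 h, A450 read, and percent inhibition calculated against untreated control cells.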
For orientation: Tetrazolium dyes change colour on reduction, which living cells bring about.

Assay [2] concerns HepG2. In words: Antiproliferative activity against human HepG2 cells after 24 hrs by CCK-8 assay. The format is functional, cell-based. The settings on record: HepG2, 24 h. The procedure, abridged:
(§1)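 Cells in 10% FBS medium with penicillin/streptomycin at 37 °C, 5% CO2; HepG-2 in DMEM, QGY-7703, SMMC-7721 and QSG-7701 in RPMI 1640. Seeded 2 × 10^5 cells/well, grown 24 h, then exposed to five concentrations of compound or 1% DMSO vehicle for 24 h. CCK-8 added for 1 h, absorbance read at 450 nm; IC50 derived from the 5-dose data.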

Another assay deals with QGY-7703. In words: Antiproliferative activity against human QGY7703 cells after 24 hrs by CCK-8 assay. Format: functional, cell-based. The note with it: QGY-7703, 24 h. The method in brief: as §1
A further assay concerns SMMC-7721. In words: Antiproliferative activity against human SMMC7721 cells after 24 hrs by CCK-8 assay. Format: functional, cell-based. The settings on record: SMMC-7721, 24 h. The procedure, abridged: as §1
Assay [3] can be described thus: Antiproliferative activity against human QSG7701 cells after 24 hrs by CCK-8 assay. The note with it: QSG7701, 24 h. The format is cell-based. The method in brief:
as §1

The structures appear in SMILES notation. A value given as a limit tells only on which side of the number the result lay.

Regarding `C=C1C(=O)O[C@@H]2C3=C(C)[C@@H](OC(=O)c4ccc(CC)cc4)CC3[C@](C)(OC(C)=O)CC[C@@H]12` (stereo partly drawn), in the assay with HepG2 [1], the Activity stood at 42.33%.
As for `C=C1C(=O)O[C@@H]2C3=C(C)[C@@H](OC(=O)/C=C/c4ccc(OCCC)cc4)CC3[C@](C)(OC(C)=O)CC[C@@H]12` (stereo partly drawn), the Activity with HepG2 [1] came to 47.78%.
The molecule `C=C1C(=O)O[C@@H]2C3=C(C)[C@@H](OC(=O)/C=C/c4ccccc4)CC3[C@](C)(OC(C)=O)CC[C@@H]12` (stereo partly drawn) showed an Activity in the assay on HepG2 [1] of 56.11%. The IC50 with HepG2 [2] was 16.2 µM; in the assay on QGY-7703, 18.8 µM; with SMMC-7721, 6.43 µM; in assay [3], above 100 µM.
In turn, `C=C1C(=O)O[C@@H]2C3=C(C)[C@@H](OC(=O)c4ccc(Br)cc4)CC3[C@](C)(OC(C)=O)CC[C@@H]12` (stereo partly drawn) registered an Activity in the assay with HepG2 [1] of 71.06%. Moreover, the IC50 was 7.41 µM in the assay with HepG2 [2], 13.7 µM with QGY-7703, 6.54 µM in the assay with SMMC-7721 and 51.9 µM in assay [3].
On to `C=C1C(=O)O[C@@H]2C3=C(C)[C@@H](OC(=O)c4ccc(C(F)(F)F)cc4)CC3[C@](C)(OC(C)=O)CC[C@@H]12` (stereo partly drawn), for which the Activity with HepG2 [1] is listed as 72.42%. The IC50 in the assay on HepG2 [2] was found to be 5.63 µM; in the assay with QGY-7703 it was 5.64 µM; in the assay on SMMC-7721, 5.49 µM; in assay [3], 41.1 µM.
In turn, `C=C1C(=O)O[C@@H]2C3=C(C)[C@@H](OC(=O)c4ccc(OC(F)(F)F)cc4)CC3[C@](C)(OC(C)=O)CC[C@@H]12` (stereo partly drawn) gave an Activity with HepG2 [1] of 69.25%. For the same molecule, the IC50 was found to be 7.54 µM with HepG2 [2], 11.3 µM in the assay with QGY-7703, 6.1 µM with SMMC-7721 and 36.8 µM in assay [3].
For the molecule `C=C1C(=O)O[C@@H]2C3=C(C)[C@@H](O)CC3[C@](C)(OC(C)=O)CC[C@@H]12` (stereo partly drawn), in the assay on HepG2 [1], the Activity is listed as 32.02%.
`C=C1C(=O)O[C@@H]2C3=C(C)[C@@H](OC(=O)/C=C/c4ccc(F)cc4)CC3[C@](C)(OC(C)=O)CC[C@@H]12` (stereo partly drawn): the Activity with HepG2 [1] is listed as 67.53%. Also, the IC50 in the assay on HepG2 [2] is 9.98 µM; with QGY-7703 it was 12.2 µM; with SMMC-7721 it was 5.8 µM; in assay [3], above 100 µM.
As for `C=C1C(=O)O[C@@H]2C3=C(C)[C@@H](OC(=O)c4ccc(I)cc4)CC3[C@](C)(OC(C)=O)CC[C@@H]12` (stereo partly drawn), the Activity with HepG2 [1] is on record as 63.11%. The IC50 in the assay with HepG2 [2] is 7.57 µM; in the assay on QGY-7703 it was 9 µM; in the assay on SMMC-7721 it was 4.18 µM; in assay [3], 36.5 µM.
For the molecule `C=C1C(=O)O[C@@H]2C3=C(C)[C@@H](OC(=O)/C=C/c4ccc([N+](=O)[O-])cc4)CC3[C@](C)(OC(C)=O)CC[C@@H]12` (stereo partly drawn), in the assay with HepG2 [1], the Activity turned out to be 42.67%.
In the case of `C=C1C(=O)O[C@@H]2C3=C(C)[C@@H](OC(=O)/C=C/c4ccc(C#N)cc4)CC3[C@](C)(OC(C)=O)CC[C@@H]12` (stereo partly drawn), in the assay on HepG2 [1], the Activity came to 48.53%.
In the assay with HepG2 [1], `C=C1C(=O)O[C@@H]2C3=C(C)[C@@H](OC(=O)c4ccc(C(C)(C)C)cc4)CC3[C@](C)(OC(C)=O)CC[C@@H]12` (stereo partly drawn) displayed an Activity of 64.41%. For the same molecule, the IC50 is 11.1 µM in the assay with HepG2 [2], 5.13 µM with QGY-7703, 9.37 µM in the assay with SMMC-7721 and 48.5 µM in assay [3].
`C=C1C(=O)O[C@@H]2C3=C(C)[C@@H](OC(=O)/C=C/c4ccc(OC)cc4)CC3[C@](C)(OC(C)=O)CC[C@@H]12` (stereo partly drawn) gave an Activity in the assay on HepG2 [1] of 61.14%. The IC50 with HepG2 [2] was 12.1 µM; in the assay on QGY-7703, 11.8 µM; with SMMC-7721, 5.41 µM; in assay [3], above 100 µM.
Molecule `C=C1C(=O)O[C@@H]2C3=C(C)[C@@H](OC(=O)/C=C/c4ccc(Br)cc4)CC3[C@](C)(OC(C)=O)CC[C@@H]12` (stereo partly drawn) showed an Activity with HepG2 [1] of 61.39%. Also, the IC50 stood at 11.7 µM with HepG2 [2], 8.91 µM with QGY-7703, 6.09 µM in the assay with SMMC-7721 and 91.3 µM in assay [3].
Take `C=C1C(=O)O[C@@H]2C3=C(C)[C@@H](OC(=O)/C=C/c4ccc(OCC)cc4)CC3[C@](C)(OC(C)=O)CC[C@@H]12` (stereo partly drawn): the Activity in the assay on HepG2 [1] came out at 49.75%.
In the case of `C=C1C(=O)O[C@@H]2C3=C(C)[C@@H](OC(=O)/C=C/c4ccc(C(F)(F)F)cc4)CC3[C@](C)(OC(C)=O)CC[C@@H]12` (stereo partly drawn), the Activity in the assay with HepG2 [1] turned out to be 71.14%. Besides, the IC50 is 6.79 µM with HepG2 [2], 12.7 µM in the assay on QGY-7703, 6.12 µM in the assay with SMMC-7721 and 43.3 µM in assay [3].
Regarding `C=C1C(=O)O[C@@H]2C3=C(C)[C@@H](OC(=O)c4ccc(CCCC)cc4)CC3[C@](C)(OC(C)=O)CC[C@@H]12` (stereo partly drawn), the Activity in the assay with HepG2 [1] is given as 67.53%. The IC50 stood at 10.3 µM in the assay with HepG2 [2], 7.2 µM in the assay on QGY-7703, 7.46 µM with SMMC-7721 and 45.1 µM in assay [3].
Turning to `C=C1C(=O)O[C@@H]2C3=C(C)[C@@H](OC(=O)c4ccccc4)CC3[C@](C)(OC(C)=O)CC[C@@H]12` (stereo partly drawn), the Activity in the assay on HepG2 [1] is on record as 68.47%. In addition, the IC50 with HepG2 [2] is 7.99 µM; in the assay on QGY-7703, 13 µM; in the assay on SMMC-7721, 5.99 µM; in assay [3], above 100 µM.
`C=C1C(=O)O[C@@H]2C3=C(C)[C@@H](OC(=O)c4ccc(F)cc4)CC3[C@](C)(OC(C)=O)CC[C@@H]12` (stereo partly drawn) returned an Activity in the assay with HepG2 [1] of 78.61%. For the same molecule, the IC50 with HepG2 [2] amounted to 6.2 µM; in the assay with QGY-7703, 6.78 µM; with SMMC-7721, 4.97 µM; in assay [3] it was 39 µM.
The matching figures for `C=C1C(=O)O[C@@H]2C3=C(C)[C@@H](OC(=O)/C=C/c4ccc(C)cc4)CC3[C@](C)(OC(C)=O)CC[C@@H]12` (stereo partly drawn): 72.03%, 8.67 µM, 10.6 µM, 5.06 µM and above 100 µM.
For the molecule `C=C1C(=O)O[C@@H]2C3=C(C)[C@@H](OC(=O)c4ccc(CCCCC)cc4)CC3[C@](C)(OC(C)=O)CC[C@@H]12` (stereo partly drawn), in the assay with HepG2 [1], the Activity is listed as 58.08%. Moreover, the IC50 amounted to 10.8 µM in the assay with HepG2 [2], 7.19 µM with QGY-7703, 18.7 µM with SMMC-7721 and 38.5 µM in assay [3].
The matching figures for `C=C1C(=O)O[C@@H]2C3=C(C)[C@@H](OC(=O)c4ccc(OC)cc4)CC3[C@](C)(OC(C)=O)CC[C@@H]12` (stereo partly drawn): 53.03%, 12.2 µM, 22.3 µM, 8.93 µM and above 100 µM.
Turning to `C=C1C(=O)O[C@@H]2C3=C(C)[C@@H](OC(=O)/C=C/c4ccc(SC)cc4)CC3[C@](C)(OC(C)=O)CC[C@@H]12` (stereo partly drawn), the Activity with HepG2 [1] was found to be 36.24%.
In turn, `C=C1C(=O)O[C@@H]2C3=C(C)[C@@H](OC(=O)c4ccc(C)cc4)CC3[C@](C)(OC(C)=O)CC[C@@H]12` (stereo partly drawn) came in with an Activity with HepG2 [1] of 58.47%. Also, the IC50 in the assay with HepG2 [2] is 8.52 µM; in the assay on QGY-7703, 12.2 µM; with SMMC-7721, 6.49 µM; in assay [3], above 100 µM.
In the assay on HepG2 [1], `C=C1C(=O)O[C@@H]2C3=C(C)[C@@H](OC(=O)c4ccc(CCC)cc4)CC3[C@](C)(OC(C)=O)CC[C@@H]12` (stereo partly drawn) showed an Activity of 62.47%. Besides, the IC50 in the assay on HepG2 [2] was found to be 10.1 µM; in the assay with QGY-7703, 8.33 µM; with SMMC-7721, 6.52 µM; in assay [3], 34.3 µM.
The matching figures for `C=C1C(=O)O[C@@H]2C3=C(C)[C@@H](OC(=O)c4ccc(C#N)cc4)CC3[C@](C)(OC(C)=O)CC[C@@H]12` (stereo partly drawn): 62.58%, 9.14 µM, 22.8 µM, 6.7 µM and above 100 µM.
As to `C=C1C(=O)O[C@@H]2C3=C(C)[C@@H](OC(=O)c4ccc(C(C)C)cc4)CC3[C@](C)(OC(C)=O)CC[C@@H]12` (stereo partly drawn), the Activity in the assay on HepG2 [1] was 37.86%.

One may read the IC50 as the point on the concentration scale where inhibition reaches its midpoint. A higher IC50 goes with a need for much substance.
